From ChEMBL document CHEMBL1671781, “Discovery and biological characterization of (2R,4S)-1'-acetyl-N-{(1R)-1-[3,5-bis(trifluoromethyl)phenyl]ethyl}-2-(4-fluoro-2-methylphenyl)-N-methyl-4,4'-bipiperidine-1-carboxamide as a new potent and selective neurokinin 1 (NK1) receptor antagonist clinical candidate” (J Med Chem, 2011)
The source made the active and inactive calls. The calls are words filed in the database; no cut-off is given here.

Legend:
Meriones unguiculatus [1] = assay: Inhibition of GR73632-induced foot tapping in orally dosed Mongolian gerbil after 1 hr; type: functional; conditions: po, read-out: ID50 (the source's name)
In short: (§1)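 GR73632 (3 pmol/5 μL) injected icv into the lateral ventricle of Mongolian gerbils; after 1 min recovery, hind foot tapping timed for 3 min (max 180 s). Oral compound or vehicle (10 mL/kg) given 1, 4, 8 or 24 h beforehand, at least seven animals per group.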

Substance-P receptor = Substance-P receptor (Homo sapiens, UniProt P25103); assay: Displacement of [3H]SP from human NK1 receptor expressed in CHO cells by liquid scintillation counting; type: cell-based
Substance-P receptor, sequence (P25103 whole entry): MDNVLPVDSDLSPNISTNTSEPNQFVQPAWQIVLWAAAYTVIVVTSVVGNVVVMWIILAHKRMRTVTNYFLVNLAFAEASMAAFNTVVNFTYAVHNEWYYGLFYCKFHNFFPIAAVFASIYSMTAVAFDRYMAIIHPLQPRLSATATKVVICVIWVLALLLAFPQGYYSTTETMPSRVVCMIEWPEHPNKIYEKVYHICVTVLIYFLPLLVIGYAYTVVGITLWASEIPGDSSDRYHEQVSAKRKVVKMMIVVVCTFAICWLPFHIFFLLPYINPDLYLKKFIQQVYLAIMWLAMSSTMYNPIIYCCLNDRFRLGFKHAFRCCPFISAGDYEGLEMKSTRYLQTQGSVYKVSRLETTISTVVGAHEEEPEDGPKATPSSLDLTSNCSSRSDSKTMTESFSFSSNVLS

Meriones unguiculatus [2] = assay: Inhibition of GR73632-induced foot tapping in orally dosed Mongolian gerbil after 4 hrs; type: functional; conditions: po, read-out: ID50 (the source's name); in short: as §1
Meriones unguiculatus [3] = assay: Inhibition of GR73632-induced foot tapping in orally dosed Mongolian gerbil after 24 hrs; type: functional; conditions: po, read-out: ID50 (the source's name); in short: as §1
Rattus norvegicus = assay: Volume of distribution at steady state in rat at 1 mg/kg, iv and po; type: ADME, organism-based; parameters: dose 1 mg/kg, route oral; conditions: in vivo
In short: (§2)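 Rats (n = 6) were dosed at 1 mg/kg iv bolus and po by gavage. Serial blood sampling; plasma obtained by centrifugation, then protein precipitation and HPLC-MS/MS quantitation. PK parameters calculated from plasma concentrations.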

[4] = Plasma clearance in dog at 0.5 mg/kg, iv; type: ADME, organism-based, Canis lupus familiaris; parameters: dose 0.5 mg/kg, route intravenous
In short: (§3)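 Dog (n = 6), cynomolgus monkey (n = 3) and marmoset (n = 3) received an iv bolus at 0.5 mg/kg and po gavage at 1 mg/kg. Serial blood samples taken, spun to plasma, and assayed after protein precipitation by HPLC-MS/MS; parameters derived from plasma concentrations.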

[5] = Bioavailability in marmoset at 1 mg/kg, iv; type: ADME, organism-based, Callithrix jacchus; conditions: in vivo
[6] = Binding affinity to calcium channel L type dihydropyridine binding site
[7] = Bioavailability in cynomolgus monkey at 1 mg/kg, iv; type: ADME, organism-based, Macaca fascicularis; conditions: in vivo
Meriones unguiculatus [8] = assay: Antidepressant activity against po dosed Mongolian gerbil assessed as increase in social interaction time at 1 mg/kg, po (Rbv = 19+/-1.2seconds); type: functional
In short: (§4)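 Pairs of unfamiliar male Mongolian gerbils (50-70 g), matched for treatment, placed in arena centre; active social interaction (sniffing, following, partner grooming, wrestling) scored for 5 min. Dosing 1 h before test, po at 0.1, 0.3 and 1.0 mg/kg (10 mL/kg), randomized, 10 animals per group. One-way ANOVA with Dunnett's test or paired t test versus vehicle.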

[9] = target: Sigma non-opioid intracellular receptor 1 (Homo sapiens, UniProt Q99720); assay: Binding affinity to sigma 1 receptor
Sigma non-opioid intracellular receptor 1, sequence (Q99720 whole entry): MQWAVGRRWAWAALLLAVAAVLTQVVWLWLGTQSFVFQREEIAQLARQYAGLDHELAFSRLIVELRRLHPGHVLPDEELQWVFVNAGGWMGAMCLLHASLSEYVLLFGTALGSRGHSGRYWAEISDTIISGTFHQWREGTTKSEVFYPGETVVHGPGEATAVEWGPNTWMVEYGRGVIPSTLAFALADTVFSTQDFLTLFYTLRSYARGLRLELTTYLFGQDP

Meriones unguiculatus [10] = assay: Toxicity in Mongolian gerbil assessed as abnormal behavior at 0.3 to 1 mg/kg, po; type: organism-based; parameters: dose 0.3-1 mg/kg, route oral; conditions: in vivo
In short: (§5)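 Gerbil social interaction arena, po dosing 1 h pretest (0.1, 0.3, 1.0 mg/kg; 10 mL/kg; 10 per group). Abnormal behaviours noted during the 5 min session; sedation checked as locomotor activity scored by line crossing. Compared with vehicle by one-way ANOVA plus Dunnett's test or paired t test.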

Meriones unguiculatus [11] = assay: Antidepressant activity against po dosed Mongolian gerbil assessed as increase in social interaction time; type: functional, organism-based; in short: as §4
[12] = Volume of distribution at steady state in dog at 0.5 mg/kg, iv; type: ADME, organism-based, Canis lupus familiaris; parameters: dose 0.5 mg/kg, route intravenous; conditions: in vivo, read-out: Vdss; in short: as §3
[13] = Binding affinity to calcium channel L type benzodiazepine binding site
[14] = Half life in marmoset at 1 mg/kg, iv; type: ADME, organism-based, Callithrix jacchus; parameters: dose 1 mg/kg, route intravenous; conditions: in vivo
[15] = Plasma clearance in marmoset at 1 mg/kg, iv; type: ADME, organism-based, Callithrix jacchus; parameters: dose 1 mg/kg, route intravenous
[16] = Half life in rat at 1 mg/kg, iv and po; type: ADME, organism-based; parameters: dose 1 mg/kg, route oral; conditions: in vivo; in short: as §2
[17] = Half life […] cynomolgus monkey at 1 mg/kg, iv; type: ADME, organism-based, Macaca fascicularis; parameters: dose 1 mg/kg, route intravenous; conditions: in vivo
Mus musculus = assay: Volume of distribution at steady state in mouse at 2 mg/kg, po; type: ADME, organism-based; parameters: dose 2 mg/kg, route oral; conditions: in vivo
[18] = Oral bioavailability in mouse at 2 mg/kg; type: ADME, organism-based; conditions: in vivo
In short: (§6)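 Mice given 1 mg/kg iv and 2 mg/kg po using a composite design, three animals per time point (n = 21 per arm). Blood collected at nominal times, plasma prepared by centrifugation and analysed by protein precipitation plus HPLC-MS/MS; parameters derived from plasma concentrations.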

[19] = Half life in dog at 0.5 mg/kg, iv; type: ADME, organism-based, Canis lupus familiaris; parameters: dose 0.5 mg/kg, route intravenous; conditions: in vivo; in short: as §3
[20] = Binding affinity to sodium channel site 2
[21] = Volume of distribution at steady state in cynomolgus monkey at 1 mg/kg, iv; type: ADME, organism-based, Macaca fascicularis; parameters: dose 1 mg/kg, route intravenous; conditions: in vivo, read-out: Vdss
[22] = Oral bioavailability in rat at 1 mg/kg; type: ADME, organism-based; conditions: in vivo; in short: as §2
Meriones unguiculatus [23] = assay: Antidepressant activity against Mongolian gerbil assessed as increase in social interaction time at 0.3 to 1 mg/kg, po; type: functional, organism-based; in short: as §4
Meriones unguiculatus [24] = assay: Inhibition of GR73632-induced foot tapping in sc dosed Mongolian gerbil after 1 hr; type: functional; conditions: read-out: ID50 (the source's name)
In short: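 Gerbil foot tapping model: icv GR73632 3 pmol/5 μL into the lateral ventricle, tapping recorded for 3 min after 1 min recovery. Compound given sc 1 h before agonist, seven animals per group.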

[25] = Volume of distribution at steady state in marmoset at 1 mg/kg, iv; type: ADME, organism-based, Callithrix jacchus; parameters: dose 1 mg/kg, route intravenous; conditions: in vivo, read-out: Vdss
[26] = Plasma clearance in cynomolgus monkey at 1 mg/kg, iv; type: ADME, organism-based, Macaca fascicularis; parameters: dose 1 mg/kg, route intravenous
[27] = Plasma clearance in mouse at 2 mg/kg, po; type: ADME, organism-based; parameters: dose 2 mg/kg, route oral
[28] = Bioavailability in dog at 0.5 mg/kg, iv; type: ADME, organism-based, Canis lupus familiaris; conditions: in vivo; in short: as §3
[29] = Half life in mouse at 2 mg/kg, po; type: ADME, organism-based; parameters: dose 2 mg/kg, route oral; conditions: in vivo; in short: as §6
Meriones unguiculatus [30] = assay: Inhibition of GR73632-induced foot tapping in orally dosed Mongolian gerbil after 8 hrs; type: functional; conditions: po, read-out: ID50 (the source's name); in short: as §1
Meriones unguiculatus [31] = assay: Toxicity in Mongolian gerbil assessed as locomotor activity at 1 mg/kg, po; type: functional, organism-based; parameters: dose 1 mg/kg; in short: as §5

In the case of `Cc1cc(F)ccc1[C@H]1C[C@@H](N(C)C)CCN1C(=O)N(C)Cc1cc(C(F)(F)F)cc(C(F)(F)F)c1`, the ED50 (Meriones unguiculatus [1]) is reported as 0.26 mg/kg and the Ki (Substance-P receptor) is reported as 0.0794 nM.

For `Cc1cc(F)ccc1[C@H]1C[C@@H](N(C)C)CCN1C(=O)N(C)[C@H](C)c1cc(C(F)(F)F)cc(C(F)(F)F)c1`, the ED50 (Meriones unguiculatus [1]) was 0.9 mg/kg and the Ki (Substance-P receptor) was 0.24 nM.

Compound `Cc1cc(F)ccc1[C@H]1C[C@H](N(C)C)CCN1C(=O)N(C)[C@H](C)c1cc(C(F)(F)F)cc(C(F)(F)F)c1` has a Ki (Substance-P receptor) of 0.933 nM.

Work on `Cc1cc(F)ccc1[C@H]1C[C@@H](N2CCC2)CCN1C(=O)N(C)Cc1cc(C(F)(F)F)cc(C(F)(F)F)c1` yielded an ED50 (Meriones unguiculatus [2]) of 0.13 mg/kg and a Ki (Substance-P receptor) of 0.0813 nM.

Compound `Cc1cc(F)ccc1[C@H]1C[C@@H](N2CCC2)CCN1C(=O)N(C)[C@H](C)c1cc(C(F)(F)F)cc(C(F)(F)F)c1` has a Ki (Substance-P receptor) of 0.178 nM.

With `Cc1cc(F)ccc1[C@H]1C[C@H](N2CCC2)CCN1C(=O)N(C)[C@H](C)c1cc(C(F)(F)F)cc(C(F)(F)F)c1` the Ki (Substance-P receptor) was 0.646 nM.

In the case of `Cc1cc(F)ccc1[C@H]1C[C@@H](N2CCCC2)CCN1C(=O)N(C)Cc1cc(C(F)(F)F)cc(C(F)(F)F)c1`, the ED50 (Meriones unguiculatus [1]) is reported as 0.3 mg/kg and the Ki (Substance-P receptor) is reported as 0.275 nM.

For `Cc1cc(F)ccc1[C@H]1C[C@@H](N2CCCC2)CCN1C(=O)N(C)[C@H](C)c1cc(C(F)(F)F)cc(C(F)(F)F)c1`, the ED50 (Meriones unguiculatus [1]) was 0.92 mg/kg and the Ki (Substance-P receptor) was 0.141 nM.

With `Cc1cc(F)ccc1[C@H]1C[C@H](N2CCCC2)CCN1C(=O)N(C)[C@H](C)c1cc(C(F)(F)F)cc(C(F)(F)F)c1` the ED50 (Meriones unguiculatus [2]) was greater than 1 mg/kg and the Ki (Substance-P receptor) was 0.2 nM.

Work on `CC(=O)N1CCN([C@H]2CCN(C(=O)N(C)Cc3cc(C(F)(F)F)cc(C(F)(F)F)c3)[C@@H](c3ccc(F)cc3C)C2)CC1` yielded an ED50 (Meriones unguiculatus [1]) of 0.09 mg/kg and a Ki (Substance-P receptor) of 0.117 nM.

`CC(=O)N1CCN([C@@H]2CCN(C(=O)N(C)[C@H](C)c3cc(C(F)(F)F)cc(C(F)(F)F)c3)[C@@H](c3ccc(F)cc3C)C2)CC1` gave an ED50 (Meriones unguiculatus [1]) greater than 0.3 mg/kg.

`CN[C@H]1CCN(C(=O)N(C)Cc2cc(C(F)(F)F)cc(C(F)(F)F)c2)[C@@H](c2ccc(F)cc2C)C1` showed a Ki (Substance-P receptor) of 0.2 nM.

In the case of `Cc1cc(F)ccc1[C@H]1C[C@@H](NC2CC2)CCN1C(=O)N(C)[C@H](C)c1cc(C(F)(F)F)cc(C(F)(F)F)c1`, the ED50 (Meriones unguiculatus [2]) is reported as 0.39 mg/kg and the Ki (Substance-P receptor) is reported as 0.324 nM.

With `Cc1cc(F)ccc1[C@H]1C[C@@H](NC2CCC2)CCN1C(=O)N(C)[C@H](C)c1cc(C(F)(F)F)cc(C(F)(F)F)c1` the Ki (Substance-P receptor) was 0.17 nM.

For `COCCN[C@H]1CCN(C(=O)N(C)[C@H](C)c2cc(C(F)(F)F)cc(C(F)(F)F)c2)[C@@H](c2ccc(F)cc2C)C1`, the Ki (Substance-P receptor) was 0.209 nM.

For `CC(=O)N1CCN([C@H]2CCN(C(=O)N(C)[C@H](C)c3cc(C(F)(F)F)cc(C(F)(F)F)c3)[C@@H](c3ccc(F)cc3C)C2)CC1` [CASOPITANT], the ED50 (Meriones unguiculatus [3]) was 1.1 mg/kg, the Vdss (Rattus norvegicus) was 3.2 L/kg and the ED50 (Meriones unguiculatus [1]) was 0.08 mg/kg. For the same compound, the clearance [4] was 10 mL/min/kg, the bioavailability [5] was 14% and the Ki [6] was 6.58 µM. The bioavailability [7] was 8%, the Time (Meriones unguiculatus [8]) was 36.6 s and the Ki [9] was 2980 nM. For the same compound, the Activity (Meriones unguiculatus [10]) was “Non-toxic”, the Activity (Meriones unguiculatus [11]) was “Dose-dependent effect” and the Vd [12] was 1.9 L/kg. For the same compound, the Ki [13] was 8.78 µM, the half-life [14] was 102 min and the clearance [15] was 29 mL/min/kg. It also gave a half-life [16] of 108 min, a half-life [17] of 126 min and a Vdss (Mus musculus) of 4 L/kg. For the same compound, the bioavailability [18] was 21%, the half-life [19] was 270 min and the Ki [20] was 4.22 µM. The Vd [21] was 3 L/kg, the bioavailability [22] was 8% and the Activity (Meriones unguiculatus [23]) was “Active”. For the same compound, the ED50 (Meriones unguiculatus [24]) was 0.05 mg/kg, the Vd [25] was 3.1 L/kg and the clearance [26] was 26 mL/min/kg. For the same compound, the CL/F [27] was 120 mL/min/kg, the bioavailability [28] was 34% and the half-life [29] was 66 min. For the same compound, the ED50 (Meriones unguiculatus [30]) was 0.19 mg/kg and the Activity (Meriones unguiculatus [31]) was “Not toxic”.

With `Cc1cc(F)ccc1[C@H]1CNCCN1C(=O)N(C)[C@H](C)c1cc(C(F)(F)F)cc(C(F)(F)F)c1` [VESTIPITANT] the ED50 (Meriones unguiculatus [1]) was 0.014 mg/kg.
